Assay results published in ChEMBL document CHEMBL2086304, “Synthesis and in vitro antimycobacterial and isocitrate lyase inhibition properties of novel 2-methoxy-2'-hydroxybenzanilides, their thioxo analogues and benzoxazoles” (Eur J Med Chem, 2012).
Values after ≈ are worked out from the molar mass of the structure shown.

Experiments:
[1] = tested on: Mycobacterium tuberculosis; assay: Antimycobacterial activity against Mycobacterium tuberculosis 331/88 after 14 days by micromethod; assay type: functional; details: 331/88, 336 h
Outline: (§1)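 Inocula: M. tuberculosis My 331/88 at 10^-3 dilution, M. avium My 330/88 at 10^-5, M. kansasii My 235/80 and clinical isolate 6509/96 at 10^-4. Compounds added in DMSO at 1000 down to 0.5 (twofold series). Read at 14 and 21 days, plus 7 days for M. kansasii. MIC taken as lowest concentration inhibiting growth.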

[2] = tested on: Mycobacterium tuberculosis; assay: Antimycobacterial activity against Mycobacterium tuberculosis 331/88 after 21 days by micromethod; assay type: functional; details: 331/88, 504 h; outline: as §1
[3] = tested on: Mycobacterium avium; assay: Antimycobacterial activity against isoniazid resistance Mycobacterium avium 330/88 after 14 days by micromethod; assay type: functional; details: 330/88, 336 h; outline: as §1
[4] = tested on: Mycobacterium avium; assay: Antimycobacterial activity against isoniazid resistance Mycobacterium avium 330/88 after 21 days by micromethod; assay type: functional; details: 330/88, 504 h; outline: as §1
[5] = tested on: Mycobacterium kansasii; assay: Antimycobacterial activity against Mycobacterium kansasii 6509/96 clinical isolate after 7 days by micromethod; assay type: functional; details: 6509/96, 168 h; outline: as §1
[6] = tested on: Mycobacterium kansasii; assay: Antimycobacterial activity against isoniazid resistance Mycobacterium kansasii 225/80 after 7 days by micromethod; assay type: functional; details: 225/80, 168 h
[7] = tested on: Mycobacterium kansasii; assay: Antimycobacterial activity against isoniazid resistance Mycobacterium kansasii 225/80 after 14 days by micromethod; assay type: functional; details: 225/80, 336 h
[8] = tested on: Mycobacterium kansasii; assay: Antimycobacterial activity against isoniazid resistance Mycobacterium kansasii 225/80 after 21 days by micromethod; assay type: functional; details: 225/80, 504 h
[9] = tested on: Mycobacterium kansasii; assay: Antimycobacterial activity against Mycobacterium kansasii 6509/96 clinical isolate after 14 days by micromethod; assay type: functional; details: 6509/96, 336 h; outline: as §1
[10] = tested on: Mycobacterium kansasii; assay: Antimycobacterial activity against Mycobacterium kansasii 6509/96 clinical isolate after 21 days by micromethod; assay type: functional; details: 6509/96, 504 h; outline: as §1
[11] = target: T1, Isocitrate lyase (Mycobacterium tuberculosis) (UniProt P9WKK7); assay: Inhibition of Mycobacterium tuberculosis H37Rv isocitrate lyase expressed in Escherichia coli HB101 at 10 umol/L
T1 sequence (whole entry): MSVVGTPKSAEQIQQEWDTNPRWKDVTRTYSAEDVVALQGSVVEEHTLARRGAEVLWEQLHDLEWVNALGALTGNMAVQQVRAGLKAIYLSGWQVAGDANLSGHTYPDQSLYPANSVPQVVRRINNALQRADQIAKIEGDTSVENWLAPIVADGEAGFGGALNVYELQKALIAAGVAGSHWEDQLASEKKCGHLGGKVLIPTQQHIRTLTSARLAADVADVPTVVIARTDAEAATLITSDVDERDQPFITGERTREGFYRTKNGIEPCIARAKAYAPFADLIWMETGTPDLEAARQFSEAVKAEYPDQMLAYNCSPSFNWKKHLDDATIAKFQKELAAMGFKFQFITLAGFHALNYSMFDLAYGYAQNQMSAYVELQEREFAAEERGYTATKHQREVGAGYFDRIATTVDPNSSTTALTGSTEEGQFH
Outline: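 Isocitrate lyase assayed per Dixon–Kornberg in 96-well format. Buffer: 50 mmol/L KH2PO4, 4 mmol/L MgCl2, 4 mmol/L phenylhydrazine, 12 mmol/L cysteine, pH 7.0. Glyoxylate phenylhydrazone read at 324 nm. Compounds added in DMSO, with DMSO-alone inhibition subtracted.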

[12] = tested on: HepG2; assay: Cytotoxicity against human HepG2 cells after 24 hrs by CellTiter-96 cell viability assay; assay type: functional, cell-based; details: HepG2, 24 h
Outline: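 Hep G2 human hepatic cells (passage 12), 10,000 per well, grown 24 h at 37 °C, 5% CO2 in MEM with 1% glutamine, 10% FBS and 1% nonessential amino acids. Compounds in DMSO at eight increasing concentrations, quadruplicate, 24 h at 37 °C. Kit reagent added, 1.5 h at 37 °C, absorbance 490 nm. IC50 is the concentration reducing viability to 50% of control.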

[13] = Selectivity index, ratio of IC50 for human HepG2 cells to MIC for Mycobacterium tuberculosis 331/88 after 14 days; assay type: functional
Outline: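 Cytotoxicity in Hep G2 cells (passage 12), 10,000 cells/well, in MEM with 10% FBS, 1% glutamine and 1% nonessential amino acids. Cells preincubated 24 h, 37 °C, 5% CO2. Compounds in DMSO at eight concentrations in quadruplicate, 24 h. MTS-type reagent added for 1.5 h, A490 read, IC50 taken at 50% viability. SI = this IC50 over the 14-day M. tuberculosis MIC.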

COc1cc(Cl)ccc1-c1nc2cc(Cl)c(Cl)cc2o1
MIC [1]: 250 µM (≈ 82.1 µg/mL) | MIC [2]: 250 µM (≈ 82.1 µg/mL) | MIC [3]: 250 µM (≈ 82.1 µg/mL) | MIC [4]: 500 µM (≈ 164 µg/mL) | MIC [5]: 250 µM (≈ 82.1 µg/mL) | MIC [6]: 250 µM (≈ 82.1 µg/mL) | MIC [7]: 250 µM (≈ 82.1 µg/mL) | MIC [8]: 250 µM (≈ 82.1 µg/mL) | MIC [9]: 250 µM (≈ 82.1 µg/mL) | MIC [10]: 250 µM (≈ 82.1 µg/mL) | inhibition [11]: 0%

COc1cc(Cl)ccc1C(=O)Nc1ccc(C(F)(F)F)cc1O
MIC [1]: 250 µM (≈ 86.4 µg/mL) | MIC [2]: 250 µM (≈ 86.4 µg/mL) | MIC [3]: 62.5 µM (≈ 21.6 µg/mL) | MIC [4]: 62.5 µM (≈ 21.6 µg/mL) | MIC [5]: 250 µM (≈ 86.4 µg/mL) | MIC [7]: 250 µM (≈ 86.4 µg/mL) | MIC [8]: 250 µM (≈ 86.4 µg/mL) | MIC [9]: 250 µM (≈ 86.4 µg/mL) | MIC [10]: 250 µM (≈ 86.4 µg/mL) | inhibition [11]: 7% | IC50 [12]: 3.9 µM | Selectivity Index [13]: 0.02

COc1cc(Cl)ccc1C(=O)Nc1ccc(Cl)cc1OC(=O)c1ccc(Cl)cc1OC
MIC [1]: 4 µM (≈ 1.92 µg/mL) | MIC [2]: 8 µM (≈ 3.85 µg/mL) | MIC [3]: 62.5 µM (≈ 30 µg/mL) | MIC [4]: 62.5 µM (≈ 30 µg/mL) | MIC [5]: 8 µM (≈ 3.85 µg/mL) | MIC [6]: 16 µM (≈ 7.69 µg/mL) | MIC [7]: 32 µM (≈ 15.4 µg/mL) | MIC [8]: 125 µM (≈ 60.1 µg/mL) | MIC [9]: 16 µM (≈ 7.69 µg/mL) | MIC [10]: 62.5 µM (≈ 30 µg/mL) | inhibition [11]: 0%

COc1ccc(Cl)cc1C(=O)Nc1cc(Cl)c(Cl)cc1OC(=O)c1cc(Cl)ccc1OC
MIC [1]: 8 µM (≈ 4.12 µg/mL) | MIC [2]: 8 µM (≈ 4.12 µg/mL) | MIC [3]: 62.5 µM (≈ 32.2 µg/mL) | MIC [4]: 62.5 µM (≈ 32.2 µg/mL) | MIC [5]: 4 µM (≈ 2.06 µg/mL) | MIC [6]: 4 µM (≈ 2.06 µg/mL) | MIC [7]: 8 µM (≈ 4.12 µg/mL) | MIC [8]: 8 µM (≈ 4.12 µg/mL) | MIC [9]: 8 µM (≈ 4.12 µg/mL) | MIC [10]: 8 µM (≈ 4.12 µg/mL) | inhibition [11]: 3%

COc1ccc(Cl)cc1-c1nc2cc(Cl)c(Cl)cc2o1
MIC [1]: 125 µM (≈ 41.1 µg/mL) | MIC [2]: 125 µM (≈ 41.1 µg/mL) | MIC [3]: 125 µM (≈ 41.1 µg/mL) | MIC [4]: 125 µM (≈ 41.1 µg/mL) | MIC [5]: 125 µM (≈ 41.1 µg/mL) | MIC [6]: 125 µM (≈ 41.1 µg/mL) | MIC [7]: 125 µM (≈ 41.1 µg/mL) | MIC [8]: 125 µM (≈ 41.1 µg/mL) | MIC [9]: 125 µM (≈ 41.1 µg/mL) | MIC [10]: 125 µM (≈ 41.1 µg/mL) | inhibition [11]: 4%

COc1cc(Cl)ccc1-c1nc2ccc(C(F)(F)F)cc2o1
MIC [1]: 250 µM (≈ 81.9 µg/mL) | MIC [2]: 250 µM (≈ 81.9 µg/mL) | MIC [3]: 125 µM (≈ 41 µg/mL) | MIC [4]: 125 µM (≈ 41 µg/mL) | MIC [5]: 250 µM (≈ 81.9 µg/mL) | MIC [7]: 250 µM (≈ 81.9 µg/mL) | MIC [8]: 250 µM (≈ 81.9 µg/mL) | MIC [9]: 250 µM (≈ 81.9 µg/mL) | MIC [10]: 250 µM (≈ 81.9 µg/mL) | inhibition [11]: 0%

COc1ccc(Cl)cc1-c1nc2cc(Br)ccc2o1
MIC [1]: 250 µM (≈ 84.6 µg/mL) | MIC [2]: 250 µM (≈ 84.6 µg/mL) | MIC [3]: 250 µM (≈ 84.6 µg/mL) | MIC [4]: 250 µM (≈ 84.6 µg/mL) | MIC [5]: 250 µM (≈ 84.6 µg/mL) | MIC [6]: 250 µM (≈ 84.6 µg/mL) | MIC [7]: 250 µM (≈ 84.6 µg/mL) | MIC [8]: 250 µM (≈ 84.6 µg/mL) | MIC [9]: 250 µM (≈ 84.6 µg/mL) | MIC [10]: 250 µM (≈ 84.6 µg/mL) | inhibition [11]: 0%

O=C(O)CC[N+](=O)[O-]
inhibition [11]: 25%

COc1cc(Cl)ccc1C(=O)Nc1ccc(C(F)(F)F)cc1OC(=O)c1ccc(Cl)cc1OC
MIC [1]: 250 µM (≈ 129 µg/mL) | MIC [2]: 250 µM (≈ 129 µg/mL) | MIC [3]: 62.5 µM (≈ 32.1 µg/mL) | MIC [4]: 62.5 µM (≈ 32.1 µg/mL) | MIC [5]: 250 µM (≈ 129 µg/mL) | MIC [7]: 250 µM (≈ 129 µg/mL) | MIC [8]: 250 µM (≈ 129 µg/mL) | MIC [9]: 250 µM (≈ 129 µg/mL) | MIC [10]: 250 µM (≈ 129 µg/mL) | inhibition [11]: 8%

COc1ccc(Cl)cc1-c1nc2ccc(Br)cc2o1
MIC [1]: 125 µM (≈ 42.3 µg/mL) | MIC [2]: 125 µM (≈ 42.3 µg/mL) | MIC [3]: 125 µM (≈ 42.3 µg/mL) | MIC [4]: 125 µM (≈ 42.3 µg/mL) | MIC [5]: 125 µM (≈ 42.3 µg/mL) | MIC [6]: 125 µM (≈ 42.3 µg/mL) | MIC [7]: 125 µM (≈ 42.3 µg/mL) | MIC [8]: 125 µM (≈ 42.3 µg/mL) | MIC [9]: 125 µM (≈ 42.3 µg/mL) | MIC [10]: 125 µM (≈ 42.3 µg/mL) | inhibition [11]: 0%

COc1cc(Cl)ccc1C(=S)Nc1ccc(C(F)(F)F)cc1O
MIC [1]: 32 µM (≈ 11.6 µg/mL) | MIC [2]: 62.5 µM (≈ 22.6 µg/mL) | MIC [3]: 62.5 µM (≈ 22.6 µg/mL) | MIC [4]: 62.5 µM (≈ 22.6 µg/mL) | MIC [5]: 32 µM (≈ 11.6 µg/mL) | MIC [7]: 62.5 µM (≈ 22.6 µg/mL) | MIC [8]: 62.5 µM (≈ 22.6 µg/mL) | MIC [9]: 62.5 µM (≈ 22.6 µg/mL) | MIC [10]: 62.5 µM (≈ 22.6 µg/mL) | inhibition [11]: 23% | IC50 [12]: 3.14 µM | Selectivity Index [13]: 0.1
